Source: PubChem (several laboratories)
SUMO1 PPI mod: alters human SUMO1 binding to SIM partners; P63165; SUMO1 binding to a labelled peptide, TR-FRET, 1 h; inhibition, % at 20 µM; hit rate 0.33% among 360,000; AID 602429; in the data active = inhibition above about 37%
Scp1 inh: inhibitors of human Scp-1 phosphatase. Q9GZU7. Recombinant Scp1, phosphopeptide, malachite green phosphate absorbance. inhibition, % at 20 µM. hit rate 0.88% among 340,000. AID 493091;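 active = inhibition above about 50% at 20 µM, limit read from the data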
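Material – SCP-1 phosphatase catalytic domain, residues 76-261 · Buffer or medium – Acidic Tris acetate buffer with magnesium and detergent · Also added – Phospho 17-mer peptide substrate · Compound – single 20 µM dose, 1% DMSO · Times – 45 min room-temperature reaction, 5 min colour, 30 min stabiliser · Technique – Phosphate-binding colour reagent, absorbance read at 630 nm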
GRK2 aptamer HTS: blocks RNA aptamer binding to human GRK2 | bead flow cytometry, FAM-aptamer displacement from GRK2 | inhibition of aptamer binding, % at 10 µM | hit rate 0.59% among 330,000;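 active = inhibition of aptamer binding above 40%, roughly 3 SD of noise, on plates passing a quality check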;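 also: median bead fluorescence of bound FAM aptamer so fluorescent compounds give negative values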
Target sequence (P25098 whole entry, looked up): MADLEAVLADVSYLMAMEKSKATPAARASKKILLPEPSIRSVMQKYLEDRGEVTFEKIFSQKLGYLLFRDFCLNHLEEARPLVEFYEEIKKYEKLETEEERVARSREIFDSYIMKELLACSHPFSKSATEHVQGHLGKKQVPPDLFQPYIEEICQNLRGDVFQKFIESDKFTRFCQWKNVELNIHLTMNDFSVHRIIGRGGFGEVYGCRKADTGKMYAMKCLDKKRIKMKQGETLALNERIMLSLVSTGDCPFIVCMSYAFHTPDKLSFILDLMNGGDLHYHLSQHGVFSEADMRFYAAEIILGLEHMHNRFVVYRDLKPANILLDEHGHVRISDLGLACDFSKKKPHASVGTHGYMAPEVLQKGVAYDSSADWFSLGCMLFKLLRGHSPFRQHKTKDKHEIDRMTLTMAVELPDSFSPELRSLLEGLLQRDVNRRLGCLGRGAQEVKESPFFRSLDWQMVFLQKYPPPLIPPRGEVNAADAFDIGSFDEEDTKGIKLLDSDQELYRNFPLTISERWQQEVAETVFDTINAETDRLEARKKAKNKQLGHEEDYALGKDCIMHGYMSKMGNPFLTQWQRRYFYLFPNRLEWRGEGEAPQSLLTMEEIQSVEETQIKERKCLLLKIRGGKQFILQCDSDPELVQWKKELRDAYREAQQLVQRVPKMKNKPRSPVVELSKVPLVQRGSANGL
LMPTP inh: blocks human LMPTP phosphatase | recombinant LMPTP-A, OMFP fluorogenic substrate, fluorescence intensity | inhibition, % at 20 µM | hit rate 0.22% among 360,000 | AID 651560;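 active = compounds that cut the enzyme signal by at least half of the control window in the single-dose screen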
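Test system: LMPTP-A phosphatase enzyme; input: 0.625 nM LMPTP-A final; reagent: OMFP substrate, 400 µM final; compound dosing: 20 µM single dose, 3% DMSO; incubation: 50 min dark incubation at room temperature; measured by: endpoint fluorescence intensity from OMFP dephosphorylation; measure: % inhibition relative to no-enzyme and uninhibited control wells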
STEP block: blocks human striatal-enriched tyrosine phosphatase | AID 588621 | hit rate 0.25% among 360,000 | recombinant STEP, OMFP fluorogenic substrate, fluorescence | inhibition, % at 20 µM | P54829;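 active = inhibition at 20 µM, scaled per plate between control wells, above about 37%, limit read from the data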
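Material: STEP (striatal-enriched tyrosine phosphatase) enzyme, cell-free; Compound dosing: 20 µM single dose in 1% DMSO; Technique: fluorescence read at 480 nm ex / 540 nm em; Times: reaction 20 min, ambient temperature; Medium: 50 mM Bis-Tris pH 6.0 with 2.5 mM DTT and 0.005% Tween 20; Also added: OMFP at 25 µM.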
DNMT1 block: blocks human DNA methyltransferase DNMT1; inhibition (reported as % activation of signal), % at 10 µM; DNMT1 molecular beacon, Hinp1I cleavage, fluorescence; AID 588458; P26358; hit rate 0.83% among 360,000; in the data active = inhibition above about 50%
Of the large screens only hits and unclear results are named; the others gave an inactive call. Compounds with a hit are over-represented: about 2.1% of the library has one in this group of screens.

CC(C)C[C@H]1COc2cc(N(C)CCO)ccc2S(=O)(=O)N1	none (no result: Scp1 inh, GRK2 aptamer HTS, STEP block, DNMT1 block)
COc1ccc(N2CCN(Cc3cc(=O)oc4cc5c(cc34)CCCC5)CC2)cc1	DNMT1 block 55.9
COc1ccccc1Nc1c([N+](=O)[O-])cc(C)cc1[N+](=O)[O-]	none
C/C(=N\OCc1ccc(C#N)cc1)c1cc2ccccc2o1	none
Cc1ccc(NC(=O)CSCC(=O)OC(C)C(=O)Nc2ccccc2C)cc1 (stereo not given)	none (no result: GRK2 aptamer HTS)
N#Cc1c(NC(=O)CSc2nnc(-c3ccccc3)o2)sc2c1CCCC2	LMPTP inh 76.8
Cc1ccc(-c2cc(C(=O)Nc3ccccn3)c3ccccc3n2)o1	Scp1 inh 57.9, DNMT1 block 60.9
Cc1[nH]nc2c1C(c1ccc(-c3ccc(Cl)cc3)o1)C(C#N)=C(N)O2 (stereo not given)	SUMO1 PPI mod 63.8
COc1ccc(S(=O)(=O)NCC(c2ccc(F)cc2)N2CCOCC2)cc1Br (stereo not given)	none (no result: GRK2 aptamer HTS)
Cc1ncsc1CCC(=O)N1CCCC(Nc2ccc(F)c(F)c2)C1 (stereo not given)	none
COc1ccc(C(=O)Nc2ccc(C(=O)Nc3nccs3)cc2)cc1[N+](=O)[O-]	SUMO1 PPI mod 53.6
COc1ccc(S(=O)(=O)N(CC(=O)Nc2ccc3c(c2)OCO3)c2ccccc2OC)cc1	none
O=C(O)c1cn(C2CC2)c2cc(N3CCN(S(=O)(=O)c4ccc5c(c4)OCCO5)CC3)c(F)cc2c1=O	LMPTP inh 65.1
CCOc1cc(C(=O)N(C)Cc2cc3cc(OC)ccc3[nH]c2=O)cc(OCC)c1OCC	none
CCOC(=O)Nc1c(Cl)n(C)c(=O)n(C)c1=O	none
Cc1ccc(OCC(=O)N2c3ccccc3NC(=O)C2(C)C)c([N+](=O)[O-])n1	none
CCOc1cccc(CNc2ccc(O)cc2)c1OCc1ccccc1Cl	SUMO1 PPI mod 44.4
O=C(Nc1ccc2c(c1)Cc1ccccc1-2)c1cccnc1	none
N#Cc1c(-c2ccc(Cl)cc2)cc(-c2cccs2)nc1SCC(=O)O	Scp1 inh 89.7, LMPTP inh 91.6, STEP block 97.8
O=C1C(=O)c2cccnc2-c2ncccc21	LMPTP inh 55.8, DNMT1 block 112.0 (no result: Scp1 inh, GRK2 aptamer HTS)
O=C(NCCCl)Nc1ccccc1OCCOc1ccccc1NC(=O)NCCCl	none
Cc1ccc(NC(=S)NC(=O)CC2CC(C)(C)OC2=O)cc1 (stereo not given)	none
O=C(CSc1n[nH]c(-c2ccccc2)n1)NCc1cccc(C(=O)O)c1	none
CC(C)(C)N(Cc1ccccc1)C(=O)COC(=O)CN1C(=O)NC2(CCCC2)C1=O	none
Cc1ccc(-n2sc3ccccc3c2=O)cc1S(=O)(=O)N1CCCCC1	Scp1 inh 96.8
CC(=O)N1c2ccc(S(=O)(=O)N3CCC(C(=O)Nc4cccc(Cl)c4)CC3)cc2CC1C (stereo not given)	GRK2 aptamer HTS 85.0
COc1ccc(O)c(/C=N/NC(=O)c2ccc(OCc3cccc(Br)c3)cc2)c1	Scp1 inh 95.8, DNMT1 block 52.5
C[C@@H]1CN([C@H](C)CO)C(=O)CCCn2nncc2CO[C@H]1CN(C)Cc1ccc2c(c1)OCCO2	none (no result: Scp1 inh, GRK2 aptamer HTS)
CCOc1ccc(C(=O)NCCC(=O)N2CCC3(CC2)NCCc2[nH]cnc23)cc1OCC	none
CCCCn1c(NC(=O)c2ccccc2Cl)c(C#N)c2nc3ccccc3nc21	SUMO1 PPI mod 52.8, DNMT1 block 75.7
O=Nc1ccc(NOC(=O)c2ccccc2Br)cc1	none
O=C(ONc1ccc(N=NC(=O)c2ccccc2O)cc1)c1ccccc1	Scp1 inh 90.7
CCCCCCCN1C(Nc2ccccc2)=NC[C@@H]1Cc1ccccc1	DNMT1 block 57.8
CC1CCc2c(sc(NC(=O)CSc3nnc(-c4ccccc4)o3)c2C#N)C1 (stereo not given)	LMPTP inh 65.5
COc1cc(/C=C2/C(=O)c3cccc([N+](=O)[O-])c3C2=O)c(Br)cc1O	Scp1 inh 68.5
Cc1c(NC(=O)CC(=O)Nc2c(C)n(C)n(-c3ccccc3)c2=O)c(=O)n(-c2ccccc2)n1C	none
Cc1nc2c(cc1N)nc(C)n2Cc1ccccc1	none
COc1ccc(CCNC(=O)c2cc(-c3ccc(C)c(C)c3O)n[nH]2)cc1OC	SUMO1 PPI mod 36.6
O=c1c2cc(F)ccc2sn1-c1ccccc1	Scp1 inh 91.6
CCOc1ccccc1NC(=O)CSc1nc2cc(O)ccc2c(=O)n1-c1ccc(OC)c(OC)c1	none
CN(C)CCNC(=O)CNC(=S)N(Cc1ccccc1)Cc1cccnc1	none
CC(C)c1ccc(S(=O)(=O)/N=C2/C=C(Sc3ncn[nH]3)C(=O)c3ccccc32)cc1	SUMO1 PPI mod 91.7
N#C/C(=C\c1ccc(-c2ccc(C(=O)O)cc2)o1)C(=O)Nc1ccc(F)cc1	Scp1 inh 69.2
O=C(O)c1ccc(/C=C/c2ccc3cccc(O)c3n2)cc1	none (no result: GRK2 aptamer HTS)
O=C(Nc1cccc(OC(F)(F)F)c1)C1Cc2c(-c3ccc4c(c3)OCO4)ccnc2O1 (stereo not given)	none (no result: Scp1 inh, GRK2 aptamer HTS)
CCOc1ccc(Br)cc1C(=O)N/N=C/c1ccccn1	none
CCCCCC(=O)NNC(=O)c1ccc(F)cc1	none
O=C(/C=C/Nc1ccc([N+](=O)[O-])cc1)c1ccc(Br)cc1	GRK2 aptamer HTS 46.0
CCCCN1C(=N)N([C@@H](CCC)CN2CCC[C@H]2CN2C(N)=NC[C@H]2C(C)C)C[C@H]1[C@H](C)CC	GRK2 aptamer HTS 100.0
C/C(CC(=O)Nc1c(C)cc(C)cc1C)=N\NC(=O)c1cnccn1	none
C[N+]12CCCCC1C(COC(=O)c1ccc3c(c1)OCO3)CCC2 (stereo not given)	Scp1 inh 106.0
O=C(NC1CCCc2ccccc21)c1cccc(S(=O)(=O)N2CCOCC2)c1 (stereo not given)	none
COc1ccc(-c2nnc(Nc3ccc(S(=O)(=O)Nc4nccs4)cc3)c3ccccc23)cc1	SUMO1 PPI mod 43.8 (no result: GRK2 aptamer HTS)
COc1ccc(Cc2nnc(NC(=O)Cc3cccs3)s2)cc1OC	Scp1 inh 69.9, DNMT1 block 75.3
CC(=O)N1c2ccc(S(=O)(=O)N3CCC(C(=O)Nc4cccc(C)c4)CC3)cc2CC1C (stereo not given)	none
O=C(O)c1cccc(-n2sc3ccccc3c2=O)c1	Scp1 inh 88.2
O=c1c2ccccc2sn1-c1ccc(S(=O)(=O)N2CCCCC2)cc1	none
CO[C@@]1(NC(=O)CSCC#N)C(=O)N2C(C(=O)O)=C(CSc3nnnn3C)CS[C@@H]21	Scp1 inh 64.6, DNMT1 block 66.3
O=C(Nc1nccs1)c1cn(-c2ccccc2)nc1-c1ccncc1	SUMO1 PPI mod 43.6
CC(C)(C)[C@H]1COC(=O)[C@H](NC(=O)OCC2c3ccccc3-c3ccccc32)C/C=C\C[C@@H](CC(=O)N[C@H](CO)Cc2ccccc2)C(=O)N1	GRK2 aptamer HTS 97.0
COc1ccc(-c2cc(C(=O)Nc3cccc(Cl)c3)no2)cc1	none
O=C1CCSc2c1ccc1ccccc21	none (no result: GRK2 aptamer HTS)
